A selection: hits, their analogues and other compounds. The true share with any hit is near 3.5%.
MrgX1 allo act: human MrgX1 positive allosteric modulation, primary screen; 310,000 compounds, 0.63% hits; MrgX1-HEK293, Fluo-4 calcium flux, FDSS; stronger effect = higher value; Q96LB2; AID 588675; B-score at 10 µM;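 active = plate-corrected calcium response at least 3 library SD above typical, normal starting fluorescence, not activating the receptor alone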;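 also: compound read alongside a low EC10 to EC30 dose of BAM8-22 agonist; peak minus trough fluorescence over baseline measured at the second addition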
Target sequence (Q96LB2 whole entry, looked up): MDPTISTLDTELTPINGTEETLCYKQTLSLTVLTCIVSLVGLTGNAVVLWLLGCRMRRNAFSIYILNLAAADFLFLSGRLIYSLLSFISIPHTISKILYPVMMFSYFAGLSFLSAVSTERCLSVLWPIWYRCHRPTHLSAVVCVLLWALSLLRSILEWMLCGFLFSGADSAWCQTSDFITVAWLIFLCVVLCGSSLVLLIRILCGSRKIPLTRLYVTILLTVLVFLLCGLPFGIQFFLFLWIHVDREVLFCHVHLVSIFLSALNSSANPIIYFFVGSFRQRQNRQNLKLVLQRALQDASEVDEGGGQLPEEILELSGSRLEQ
MrgX1 agonist: activates human MrgX1 receptor signaling; AID 588627; B-score at 10 µM; Q96LB2; 310,000 compounds, 0.44% hits; MrgX1-HEK293 cells, Fluo-4 calcium fluorescence, agonist mode; stronger effect = higher value;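 active = calcium response B-score plate-corrected fluorescence ratio at least 3 library SD, with starting fluorescence B-score inside 5 SD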
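times = overnight plating, then 30 min 37 °C plus 30 min room-temperature dye loading | assay system = stable human MrgX1 HEK293 cell line | input = fifteen thousand cells per well | signal = kinetic calcium dye fluorescence, Fluo-4 NW | dosing = compound delivered in addition one of three | read-out = B-scored fluorescence response ratio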
RGS4 act: potentiators or activators of RGS4 | HEK293 M3R/inducible RGS4, carbachol calcium flux Fluo4; stronger effect = lower value | B-score at 10 µM | 310,000 compounds, 0.92% hits | AID 463111;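 active = B-score of the integrated calcium signal more than 4 SD below the library mean, with starting fluorescence not abnormally high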;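 also: negative B-score means reduced calcium response which marks RGS4 activation or potentiation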
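test system = M3R-expressing HEK293 line, RGS4 induced by doxycycline | probe or stimulus = carbachol at ECmax as muscarinic agonist stimulus | timing = dye loading 30 min 37 °C, buffer rest 30 min RT | signal = calcium dye Fluo4 fluorescence | evaluation = B score from integrated fluorescence ratio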
RGS4 inh: inhibitors of human RGS4 | HEK293 M3R/RGS4 inducible, Fluo-4 calcium flux; stronger effect = higher value; triggered by carbachol at its EC20 | B-score at 10 µM | 310,000 compounds, 0.45% hits;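 active = B-score, a plate-corrected calcium signal, over three deviations above library mean, with baseline fluorescence within five deviations of library mean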;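 also: RGS4 expression induced by doxycycline in cells with stable M3 receptor; B-score is computed from the integrated fluorescence ratio over baseline after carbachol; higher B-score means a larger calcium signal and so more RGS4 inhibition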
Target sequence (P49798 whole entry, looked up): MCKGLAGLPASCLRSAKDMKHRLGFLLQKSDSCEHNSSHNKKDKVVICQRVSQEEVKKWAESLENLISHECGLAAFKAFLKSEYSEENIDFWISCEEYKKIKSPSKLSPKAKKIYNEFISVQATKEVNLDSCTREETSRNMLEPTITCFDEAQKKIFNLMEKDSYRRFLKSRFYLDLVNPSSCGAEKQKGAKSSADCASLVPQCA
MrgX1 antag: antagonists of human MrgX1 receptor; MRGX1-HEK293 calcium flux, Fluo-4, BAM8-22 antagonism; stronger effect = lower value; B-score at 10 µM; 310,000 compounds, 1.3% hits; AID 588676;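 active = calcium-response B-score plate-corrected more than 3 library SD below zero, starting fluorescence within 5 deviations, no agonist response on first addition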;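 also: peak minus trough fluorescence over baseline after final BAM8-22 challenge near maximal dose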
MrgX1 allo conf: human MrgX1 positive allosteric modulation, re-confirmation | shares compounds with MrgX1 allo act | MrgX1-HEK293, Fluo-4 calcium fluorescence, FDSS | activation (ratio percentage), % at 10 µM | 1,200 compounds, 13% hits;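 active = ratio at least 3 SD above the weak peptide control, stable starting fluorescence, no direct agonism earlier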;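 also: compound followed by low BAM8-22 agonist challenge near EC20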
MrgX1 ant reconf: reconfirmed antagonist of human MrgX1 receptor signaling; shares compounds with MrgX1 antag; MrgX1-HEK293, BAM8-22 calcium flux, Fluo-4; stronger effect = lower value; remaining BAM8-22 calcium response % of control (stronger effect = lower value), % at 10 µM; 2,300 compounds, 19% hits;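 active = remaining agonist calcium response no higher than 100% minus 3 SD of agonist-only control wells, with starting fluorescence near control levels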;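 also: agonist BAM8-22 given at a near maximal EC90 to ECmax level; peak minus minimum fluorescence divided by baseline after agonist addition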
HEK293 Ca flux: MrgX1 antagonist counter-screen hit in parental HEK293 cells | Fluo-4 calcium fluorescence, FDSS | 4,000 compounds, 2% hits | fluorescence ratio F(max-min)/F0 at 10 µM | shares compounds with MrgX1 antag | AID 624111;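 active = duplicate-averaged calcium fluorescence ratio at least three times the standard deviation of buffer wells, a nonspecific response in parental cells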
HEK293 Ca counter: MrgX1 allosteric activator counter-screen hit in parental HEK293 cells; 4,000 compounds, 0.4% hits; parental HEK293 calcium flux, Fluo-4 fluorescence ratio; stronger effect = higher value; fluorescence ratio F(max-min)/F0 at 10 µM; shares compounds with MrgX1 antag; AID 624114;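 active = calcium fluorescence ratio, averaged over duplicates, at least 3 SD of the buffer-well ratio, meaning a nonspecific response in receptor-free cells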;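 also: untransfected parental HEK293 lacking MrgX1 used as counterscreen for MrgX1 allosteric activators; fluorescence change taken during the second addition on a kinetic imager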
HEK293 Ca cntr2: counter-screen for MrgX1 activators: effect in parental HEK293 cells. shares compounds with MrgX1 antag. Fluo-4 calcium fluorescence (FDSS); stronger effect = higher value. fluorescence ratio F(max-min)/F0 at 10 µM. 4,000 compounds, 8.7% hits. AID 624115;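 active = calcium fluorescence ratio at least three times the spread of buffer wells, meaning a non-specific response in parental cells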
An asterisk follows results filed as active; i = inactive; . = no result given.

SMILES	MrgX1 allo act	MrgX1 agonist	RGS4 act	RGS4 inh	MrgX1 antag	MrgX1 allo conf	HEK293 Ca flux	HEK293 Ca counter	HEK293 Ca cntr2	others
CC(=O)c1cccc(NC(=O)c2ccc3c(=O)n4c(nc3c2)CCCCC4)c1	i	i	i	i	i	.	.	.	.
COc1ccc(-c2noc3c2-c2nc(-c4ccccc4)sc2CC3)cc1	i	i	i	i	i	.	.	.	.
CC(NC(=O)c1ccc(N)cc1)c1ccccc1 (stereo not drawn)	7.4*	i	i	i	i	i	i	i	i
Cc1cccc(Nc2nc(NCc3ccco3)nc(N)c2[N+](=O)[O-])c1	i	i	i	i	i	.	.	.	.
NC(=O)c1c(NC(=O)C2c3ccccc3Oc3ccccc32)sc2c1CCCCC2	13*	i	i	i	i	i	i	i	i
Cc1ccc(NC(=O)CNc2cccc(C)c2C)c(C)c1	16*	i	i	i	i	9.1%*	i	i	i
COc1ccc(CCNC(=O)CNC(=O)Cn2ccc3ccccc3c2=O)cc1OC	i	i	i	i	i	.	.	.	.
Cc1oc2ccc(O)cc2c1C(=O)c1ccc(F)cc1	6.8*	i	i	i	i	i	i	i	i
CCOc1ccccc1N1CCN(C(=O)Nc2cccc(Cl)c2)CC1	11*	i	i	i	i	i	i	i	i
O=C(Cc1c(F)cccc1Cl)Nc1nc2ccccc2s1	21*	i	i	i	i	i	i	i	i
Cc1nn(C)cc1C1C2=C(CC(C)(C)CC2=O)N(c2ccccc2)C2=C1C(=O)CC(C)(C)C2	i	i	i	i	i	.	.	.	.
CC(C)c1nc2sc3c(=S)nc[nH]c3c2c2c1CCC2	i	i	i	i	i	.	.	.	.
COc1ccc(OCC(=O)N2CCN(S(=O)(=O)c3ccc(Cl)cc3)CC2)cc1	14*	i	i	i	i	i	i	i	i
O=C(CC1C(=O)NCCN1Cc1ccccc1)NCCN1CCCCC1=O (stereo not drawn)	9.4*	i	i	i	i	i	i	i	i
CCCOP(=O)(c1ccc(N(C)C)cc1)C(Nc1ccccc1)c1ccc(N(C)C)cc1 (stereo not drawn)	i	i	i	i	i	.	.	.	.
COc1ccc(Cc2nc3ccc(C(=O)N(C)CCn4ccnc4)cc3o2)cc1OC	i	i	i	i	i	.	.	.	.
Cc1ccc(C2NC(=O)NC(O)(C(F)(F)F)C2C(=O)c2ccccc2)o1 (stereo not drawn)	i	i	i	i	i	.	.	.	.
COC(=O)C1Cc2ccccc2CN1C(=O)CCl (stereo not drawn)	8.1*	i	i	i	i	i	i	i	i
Cc1ccc(C)c(N2CCN(C(=O)c3csc(C)c3C)CC2)c1	6.9*	i	i	i	i	i	i	i	i
Cc1ccccc1Nc1nc(N)nc(CSc2nc3ccccc3s2)n1	8.8*	i	i	i	i	i	i	i	i
